Screens deposited in PubChem BioAssay by several laboratories.
MDM2 E3 inh = Mdm2 E3 ligase (human) inhibition; Q00987; cell-based MDM2 ubiquitination luciferase reporter, 2 h; 0 = plate control, 100 = twice control, blank-subtracted; signal enhancement, % at 5 µM; hit rate 0.11% among 210,000;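 active = signal enhancement of 30% or more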;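 note: luminescence tracks abundance of the self-degrading MDM2-luciferase fusion protein; higher signal means inhibition of MDM2 E3 ligase activity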
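Timing – 2 h compound exposure at 37 °C · Assay system – mammalian cells stably expressing self-ubiquitinating, self-degrading MDM2 E3–luciferase fusion · Amount – 2000 cells seeded into each well · Measure – % luminescence enhancement versus blank-corrected plate control mean · Measured by – SteadyLite luminescence, 15 min reagent step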
S1P3 antag = S1P3 (human) receptor antagonism. CHO S1P3 NFAT-BLA reporter, FRET fluorescence, antagonist mode. inhibition, % at 4.98 µM. hit rate 0.27% among 170,000;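 active = inhibition above the plate cutoff, the mean inhibition of test wells on that plate plus 3 SD, cut at about 28% in these data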;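 note: cells challenged with S1P at its EC80 of 0.8 µM; blue over green emission ratio from cleaved BLA substrate after 4 h stimulation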
Target sequence (Q99500 whole entry, looked up): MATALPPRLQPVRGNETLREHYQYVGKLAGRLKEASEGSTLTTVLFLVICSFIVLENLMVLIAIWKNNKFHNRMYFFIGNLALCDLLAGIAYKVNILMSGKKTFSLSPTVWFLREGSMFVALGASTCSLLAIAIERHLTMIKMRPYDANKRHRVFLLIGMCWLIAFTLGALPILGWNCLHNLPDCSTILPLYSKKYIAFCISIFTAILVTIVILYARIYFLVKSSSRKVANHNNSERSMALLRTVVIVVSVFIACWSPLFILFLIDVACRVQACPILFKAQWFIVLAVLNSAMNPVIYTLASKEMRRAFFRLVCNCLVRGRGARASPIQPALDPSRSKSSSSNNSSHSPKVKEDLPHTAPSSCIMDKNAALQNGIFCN
S1P4 agonist = agonists of human S1P4 receptor; O95977; S1P4-expressing cell line, agonist reporter assay; activation, % at 4.98 µM; hit rate 0.35% among 220,000; AID 1509; in the data active = activation above about 11%
L major viab = Leishmania major promastigote growth inhibition | Leishmania major promastigotes, resazurin fluorescence viability | inhibition, % at 10 µM | hit rate 9% among 200,000; in the data active = inhibition above about 50%;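 note: promastigotes grown with compound for 44 hours at 28 °C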
S1P4 antagonist = blocks the human S1P4 receptor; O95977; S1P4-expressing cells, antagonist mode, reporter read-out; inhibition, % at 4.98 µM; hit rate 0.26% among 220,000; AID 1510; in the data active = inhibition above about 29%
Large screens that a line does not name were inactive. The full list was thinned out, with hits kept by preference.

Cc1[nH]nc2c1C(c1ccc(F)cc1)C(C#N)=C(N)O2 (stereo not given)	none
COC(=O)c1ccc(-n2c(C)cc(C(=O)CSc3ccc(NC(C)=O)cc3)c2C)cc1	none
C=C(C)C1CCC(C)=C1COC(=O)Nc1ccccc1 (stereo not given)	L major viab 96.1 (no result: MDM2 E3 inh)
O=C(COC(=O)Cc1ccc(Br)cc1)NCc1ccc(F)cc1	none
CC(OC(=O)c1ccc(S(=O)(=O)NCc2ccco2)cc1)C(=O)Nc1ncc(Cl)cc1Cl (stereo not given)	none
CCN(CC)C(=O)Cn1nnc(-c2ccc(S(C)(=O)=O)cc2)n1	none
Cc1cc(C)c(OCCNC(=O)c2ccccc2Sc2ccccc2C#N)c(C)c1	L major viab 100
Cc1ccc(C(O)(c2ccccc2)c2ccccc2C(C)N(C)C)c(C)c1 (stereo not given)	L major viab 100 (no result: S1P3 antag)
Cc1ccc(N2C(N)=C(C#N)C(c3cccs3)C3=C2CC(C)(C)CC3=O)cc1 (stereo not given)	L major viab 98 (no result: S1P3 antag)
O=C(Nc1ccc(S(=O)(=O)Nc2ccccc2)cc1)c1ccc(CN2CCOCC2)cc1	L major viab 82.5
O=c1c2ccccc2c(/C=N/c2n[nH]c(CCCO)n2)c(O)n1-c1ccccc1Cl	none
Clc1ccc(COc2ccccn2)c(Cl)c1	none (no result: S1P3 antag)
NC(=O)c1c(NC(=O)c2cccs2)sc2c1CCCCCC2	S1P3 antag 54
Cc1ccc[n+](-c2[nH]c(=O)sc2/C=N/NC(=O)c2ccccc2[O-])c1	none
CCOC(=O)N1CCN(CCC(=O)Nc2ccccc2OC)CC1	none (no result: S1P3 antag)
COc1cc(C(=O)O)cc(NC(=O)c2cccs2)c1OC	none
Cc1nnc(SCC(=O)Nc2cccc(S(=O)(=O)N(C)c3ccccc3)c2)s1	none
COC(=O)c1ccccc1NC(=S)NC(NC(=O)c1ccco1)C(Cl)(Cl)Cl (stereo not given)	none (no result: S1P3 antag)
CC(=O)c1ccc(NC(=S)NCCc2ccccn2)cc1	L major viab 71
CCc1ccccc1NC(=O)C(CC)Sc1nc2cc3c(cc2c(=O)n1Cc1ccco1)OCO3 (stereo not given)	L major viab 100.3 (no result: S1P3 antag)
COc1ccc(C(c2nnnn2Cc2ccccc2)N2CCN(C(=O)c3ccco3)CC2)cc1 (stereo not given)	L major viab 58
COc1ccc(CCN2C(=O)CC(N3CCN(S(=O)(=O)c4ccccc4)CC3)C2=O)cc1 (stereo not given)	L major viab 63
CCN1CCN(C(=S)NCc2ccc(C)cc2)CC1	L major viab 83
NC1=Nc2cccc3cccc1c23	L major viab 52.2
CCNc1ccc(P(=O)(c2ccccc2)c2ccccc2)cc1	none
O=C(CSc1nc(C2CCCCC2)nc2ccccc12)NCc1ccc2c(c1)OCO2	L major viab 53
Cc1cccc(NC(=S)NC2CC3CCC(C2)N3Cc2ccco2)c1C (stereo not given)	L major viab 90 (no result: S1P3 antag)
Cc1cccc(OC2CCN(Cc3c(C(=O)N4CCCC4)nc4ccccn34)CC2)c1	L major viab 99
CCCC(c1nnnn1Cc1ccco1)N1CCN(C(=O)c2ccco2)CC1 (stereo not given)	none
CCCCOCCCNC(=S)Nc1ccc(S(=O)(=O)N2CCOCC2)cc1	none (no result: L major viab)
C(=N\Nc1nc(-c2ccccc2)cs1)/c1cccnc1	L major viab 91 (no result: S1P3 antag)
Cc1cc(NCCN2CCOCC2)n2ncc(-c3ccc(Cl)cc3)c2n1	none (no result: MDM2 E3 inh)
COc1nnc(-c2ccc(N3CCOCC3)c(NC(=O)C3CCCCC3)c2)c2ccccc12	none (no result: S1P3 antag)
Cc1c(CCCN)c2ccccc2n1Cc1ccccc1	L major viab 92
O=C(CCn1c(=S)oc2ccccc21)NCCC1=CCCCC1	none (no result: L major viab)
CCOc1ccc(C(=O)c2cc([N+](=O)[O-])ccc2Cl)cc1	none (no result: S1P3 antag)
CCCN1CCCc2cc(CN)ccc21	L major viab 100
Cc1cc(Cl)c(S(=O)(=O)N2CCN(c3ccccn3)CC2)cc1OCC(=O)NC1CCCCC1	none (no result: L major viab)
CCN1C(=O)N(CC)C2C1N(C(C)=O)C(=O)N2C(C)=O (stereo not given)	none
CNC(=S)N1CCc2cc(OC)c(OC)cc2C1COc1ccc(OC)cc1 (stereo not given)	none
CCS(=O)(=O)N1CCN(CC2CC3C=CC2C3)CC1 (stereo not given)	L major viab 93 (no result: S1P3 antag)
O=C(NCc1cccnc1)c1c(O)c2cccc3c2n(c1=O)CCC3	none
Cc1ccsc1/C=N/NC(=O)Cn1cnc2ccccc21	none
O=[N+]([O-])c1ccc2nc(-[n+]3c(-c4ccccc4)cc(-c4ccccc4)cc3-c3ccccc3)[nH]c2c1	L major viab 89
CN1CCN(CC(O)COc2ccc(Cl)cc2)CC1 (stereo not given)	L major viab 86 (no result: S1P3 antag)
CC(=O)N1CCc2cc(Br)cc(S(=O)(=O)NCCN3CCCCC3C)c21 (stereo not given)	L major viab 99.2
COc1cc(NC(=O)c2cccc(Cl)c2)ccc1NC(=O)c1cccs1	none
CCOC(=O)C1=C(C)NC(SCC(=O)OC)=C(C#N)C1c1ccc(C(=O)OC)cc1 (stereo not given)	none
COc1cc(CNCc2cccnc2)ccc1OCC(=O)NC(C)(C)C	L major viab 92
Cc1cc(C)c(C(=O)/C=C/c2ccc(C(C)C)cc2)c(=O)[nH]1	L major viab 84 (no result: S1P3 antag)
COC(=O)[C@@H](NC(=O)NC1CCCCC1C)C(C)C (stereo not given in full)	none (no result: L major viab)
Cc1cccn2c(CN[C@H]3CCCCNC3=O)c(C(=O)N3CCOCC3)nc12	none
O=C(Cn1cccc1C(=O)c1ccccc1)NCc1ccc2c(c1)OCO2	none
Cc1sc2nc(C3CC3)nc(SCC(=O)N3CCCc4ccccc43)c2c1C	L major viab 94
C[n+]1cc[nH]c1SCC(=O)c1ccccc1	none (no result: S1P3 antag)
CC(=O)Nc1ccc(C)c(NS(=O)(=O)c2cccc(C(F)(F)F)c2)c1	none (no result: L major viab)
CCNC(=S)NNC(=O)c1ccc(OC)cc1	none (no result: MDM2 E3 inh)
Cc1nc(CC(C)C)cc(C(=O)N2CCCC(CNS(=O)(=O)c3cccs3)C2)n1 (stereo not given)	none
CC1Cc2ccccc2N1S(=O)(=O)c1cccc(C(=O)NCCCO)c1 (stereo not given)	none
c1ccc(C2CCCN(Cc3nc(CC4CC4)no3)CC2)cc1 (stereo not given)	none
O=c1c2ccccc2[nH]c(=S)n1CCCN1CCN(C2CCCCC2)CC1	S1P3 antag 70, L major viab 98
Cc1ccccc1OCC(O)CN1CCN(CCN2C(=O)c3cccc4cccc(c34)C2=O)CC1 (stereo not given)	L major viab 100
COc1cc2c(cc1NC(=O)CSc1nnc(Cc3cccs3)n1C)oc1ccccc12	none
O=[N+]([O-])c1ccc(/C=C/c2ccc3cccc([N+](=O)[O-])c3n2)cc1	L major viab 51
Cc1ccc(Cn2nc(C)c(NC(=O)CCCn3nc(C)c([N+](=O)[O-])c3C)c2C)cc1	L major viab 52
OC(COCc1ccc2c(c1)OCO2)CN1CCCCC1 (stereo not given)	none
CCSc1nnc(-c2ccc(Cl)cc2)c2ccccc12	none (no result: S1P3 antag)
CNC(=S)N1N=C(c2ccc(OC)cc2)CC1c1ccc(Cl)cc1Cl (stereo not given)	L major viab 100
CCOC(=O)C1CCN(Cc2ccc(F)cc2)CC1	L major viab 89
COCCN(C(=O)c1ccccc1OC1CCN(S(C)(=O)=O)CC1)C(C)C	none
COc1cc2ccccc2cc1C(=O)Nc1ccc(Cc2ccncc2)cc1	L major viab 98.9 (no result: S1P3 antag)
